Laboratory results published in ChEMBL document CHEMBL1147176, “Synthesis of S-dialkylarsino-3-mercapto-1,2-propanediols and evaluation of their anticancer activity” (2007).

Assays:
Format in all cases: functional
SF-295 = assay: Anticancer activity against human SF295 cells assessed as growth inhibition; conditions: read-out: Log LC50 (the source's name) (converted)
Summary of the method: (§1)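 NCI in vitro disease-oriented human tumor cell screen, about 60 lines. Growth inhibition read as pGI50, the -log of the molar concentration inhibiting 50% net cell growth. A mean graph midpoint is the arithmetic mean over all tested lines. Where the effect was not reached within the concentration interval, the highest tested concentration was used.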

SF-539 = assay: Anticancer activity against human SF539 cells assessed as growth inhibition; summary of the method: as §1
SNB-19 = assay: Anticancer activity against human SNB19 cells assessed as growth inhibition; summary of the method: as §1
U-251 = assay: Anticancer activity against human U251 cells assessed as growth inhibition
Summary of the method: (§2)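 The value is GI50, the molar concentration causing 50% inhibition of net cell growth, reported as pGI50 (−log molar).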

Malme-3M = assay: Anticancer activity against human MALME3M cells assessed as growth inhibition; summary of the method: as §1
M14 = assay: Anticancer activity against human M14 cells assessed as growth inhibition; summary of the method: as §1
SK-MEL-28 = assay: Anticancer activity against human SK-MEL-28 cells assessed as growth inhibition; summary of the method: as §1
OVCAR-3 = assay: Anticancer activity against human OVCAR-3 cells assessed as growth inhibition; summary of the method: as §1
OVCAR-4 = assay: Anticancer activity against human OVCAR4 cells assessed as growth inhibition; summary of the method: as §1
OVCAR-5 = assay: Anticancer activity against human OVCAR5 cells assessed as growth inhibition; summary of the method: as §1
OVCAR-8 = assay: Anticancer activity against human OVCAR8 cells assessed as growth inhibition; summary of the method: as §1
SK-OV-3 = assay: Anticancer activity against human SK-OV3 cells assessed as growth inhibition; summary of the method: as §1
786-0 = assay: Anticancer activity against human 786-0 cells assessed as growth inhibition; conditions: read-out: Log LC50 (the source's name) (converted); summary of the method: as §1
ACHN = assay: Anticancer activity against human ACHN cells assessed as growth inhibition; summary of the method: as §1
RXF 393 = assay: Anticancer activity against human RXF393 cells assessed as growth inhibition; summary of the method: as §1
SN12C = assay: Anticancer activity against human SN12C cells assessed as growth inhibition; summary of the method: as §1
TK-10 = assay: Anticancer activity against human TK10 cells assessed as growth inhibition; summary of the method: as §1
UO-31 = assay: Anticancer activity against human UO31 cells assessed as growth inhibition; summary of the method: as §2
PC-3 = assay: Anticancer activity against human PC3 cells assessed as growth inhibition; summary of the method: as §1
DU-145 = assay: Anticancer activity against human DU145 cells assessed as growth inhibition; summary of the method: as §1
MCF7 = assay: Anticancer activity against human MCF7 cells assessed as growth inhibition; summary of the method: as §1
NCI/ADR-RES = assay: Anticancer activity against human NCI/ADR-RES cells assessed as growth inhibition; summary of the method: as §1
[1] = Anticancer activity against human HS 578T cells assessed as growth inhibition; summary of the method: as §1
MDA-MB-435 = assay: Anticancer activity against human MDA-MB435 cells assessed as growth inhibition; summary of the method: as §1
BT-549 = assay: Anticancer activity against human BT549 cells assessed as growth inhibition; summary of the method: as §1
T47D = assay: Anticancer activity against human T47D cells assessed as growth inhibition; summary of the method: as §1
A498 = assay: Anticancer activity against human A498 cells assessed as growth inhibition; summary of the method: as §1
[2] = read-out: Log LC50 (the source's name) (converted)

**Q.** Which CC50 (SF-295) does the source give for `C[As](C)SCC(COC(=O)C(Cl)c1ccccc1)OC(=O)C(Cl)c1ccccc1` (stereo unspecified) here?
**A.** 43.7 µM

**Q.** What about the GI50 (SF-539) of the same compound?
**A.** 3.63 µM

**Q.** And the CC50 (SF-539; [2])?
**A.** > 100 µM

**Q.** And the GI50 (SNB-19)?
**A.** 11.5 µM

**Q.** What about the CC50 (SNB-19; [2]) of the same compound?
**A.** 85.1 µM

**Q.** What about the GI50 (U-251) of the same compound?
**A.** 6.31 µM

**Q.** What about the CC50 (U-251; [2]) of the same compound?
**A.** > 100 µM

**Q.** And the GI50 (Malme-3M)?
**A.** 0.0398 µM

**Q.** What about the CC50 (Malme-3M; [2]) of the same compound?
**A.** 3.39 µM

**Q.** And the GI50 (M14)?
**A.** 0.603 µM

**Q.** What about the CC50 (M14; [2]) of the same compound?
**A.** 34.7 µM

**Q.** What about the GI50 (SK-MEL-28) of the same compound?
**A.** 0.603 µM

**Q.** And the GI50 (OVCAR-3)?
**A.** 0.178 µM

**Q.** And the CC50 (OVCAR-3; [2])?
**A.** 3.24 µM

**Q.** And the GI50 (OVCAR-4)?
**A.** 1.26 µM

**Q.** And the CC50 (OVCAR-4; [2])?
**A.** > 100 µM

**Q.** What about the GI50 (OVCAR-5) of the same compound?
**A.** 3.55 µM

**Q.** What about the CC50 (OVCAR-5; [2]) of the same compound?
**A.** 37.2 µM

**Q.** What about the GI50 (OVCAR-8) of the same compound?
**A.** 4.07 µM

**Q.** And the CC50 (OVCAR-8; [2])?
**A.** > 100 µM

**Q.** What about the GI50 (SK-OV-3) of the same compound?
**A.** 0.646 µM

**Q.** And the CC50 (SK-OV-3; [2])?
**A.** > 100 µM

**Q.** And the CC50 (786-0)?
**A.** 25.1 µM

**Q.** What about the GI50 (ACHN) of the same compound?
**A.** 0.759 µM

**Q.** What about the CC50 (ACHN; [2]) of the same compound?
**A.** 38.9 µM

**Q.** What about the GI50 (RXF 393) of the same compound?
**A.** 0.363 µM

**Q.** What about the CC50 (RXF 393; [2]) of the same compound?
**A.** 36.3 µM

**Q.** What about the GI50 (SN12C) of the same compound?
**A.** 2.45 µM

**Q.** What about the CC50 (SN12C; [2]) of the same compound?
**A.** 67.6 µM

**Q.** And the GI50 (TK-10)?
**A.** 0.112 µM

**Q.** What about the CC50 (TK-10; [2]) of the same compound?
**A.** 2.69 µM

**Q.** What about the GI50 (UO-31) of the same compound?
**A.** 5.37 µM

**Q.** And the CC50 (UO-31; [2])?
**A.** > 100 µM

**Q.** What about the GI50 (PC-3) of the same compound?
**A.** 0.55 µM

**Q.** And the CC50 (PC-3; [2])?
**A.** 47.9 µM

**Q.** What about the GI50 (DU-145) of the same compound?
**A.** 4.27 µM

**Q.** What about the CC50 (DU-145; [2]) of the same compound?
**A.** 58.9 µM

**Q.** And the GI50 (MCF7)?
**A.** 0.372 µM

**Q.** What about the CC50 (MCF7; [2]) of the same compound?
**A.** 67.6 µM

**Q.** And the GI50 (NCI/ADR-RES)?
**A.** 2.04 µM

**Q.** And the CC50 (NCI/ADR-RES; [2])?
**A.** 32.4 µM

**Q.** What about the GI50 [1] of the same compound?
**A.** 6.17 µM

**Q.** And the CC50 [1, 2]?
**A.** > 100 µM

**Q.** What about the GI50 (MDA-MB-435) of the same compound?
**A.** 0.209 µM

**Q.** What about the CC50 (MDA-MB-435; [2]) of the same compound?
**A.** 28.8 µM

**Q.** What about the GI50 (BT-549) of the same compound?
**A.** 2.45 µM

**Q.** What about the CC50 (BT-549; [2]) of the same compound?
**A.** 64.6 µM

**Q.** And the GI50 (T47D)?
**A.** 5.89 µM

**Q.** And the CC50 (T47D; [2])?
**A.** 60.3 µM

**Q.** What about the GI50 (A498) of the same compound?
**A.** 5.5 µM

**Q.** And the CC50 (A498; [2])?
**A.** 57.5 µM
